Experiments:
[1] = Stability in mouse liver microsomes assessed as parent compound remaining after 10 mins; format: ADME, Microsome; settings: read-out: Stability
In short: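 Rough stability screen: compound incubated with mouse liver microsomes for 10 min, reported as percentage of parent remaining.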

PXR (NR1I2) = biological target: T1, PXR (NR1I2) (Homo sapiens, UniProt O75469); experiment: Transactivation of PXR in human HepG2 cells relative to rifampicin; format: ADME, cell-based; settings: read-out: %max
T1 sequence (O75469 whole entry): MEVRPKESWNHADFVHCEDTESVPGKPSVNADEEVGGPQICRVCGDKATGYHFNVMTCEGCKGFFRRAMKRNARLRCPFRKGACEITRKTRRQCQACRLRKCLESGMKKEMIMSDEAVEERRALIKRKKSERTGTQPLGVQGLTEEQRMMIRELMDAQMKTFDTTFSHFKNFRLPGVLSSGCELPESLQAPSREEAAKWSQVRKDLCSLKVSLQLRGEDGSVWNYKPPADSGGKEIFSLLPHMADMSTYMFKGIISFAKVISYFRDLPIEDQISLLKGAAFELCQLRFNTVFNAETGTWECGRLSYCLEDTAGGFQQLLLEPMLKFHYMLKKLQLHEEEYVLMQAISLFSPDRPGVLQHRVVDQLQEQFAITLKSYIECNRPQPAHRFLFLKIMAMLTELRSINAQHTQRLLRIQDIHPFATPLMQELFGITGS

[2] = biological target: T2, Nuclear receptor subfamily 1 group I member 2 (Homo sapiens, UniProt O75469); experiment: Transactivation of PXR in human HepG2 cells; format: ADME, cell-based
T2 sequence (O75469 whole entry): T1 sequence (O75469 whole entry)

[3] = biological target: T3, Oxysterols receptor LXR-alpha (Homo sapiens, UniProt Q13133); experiment: Agonist activity at LXRalpha (unknown origin) expressed in African green monkey CV1 cells; format: cell-based
T3 sequence (Q13133 whole entry): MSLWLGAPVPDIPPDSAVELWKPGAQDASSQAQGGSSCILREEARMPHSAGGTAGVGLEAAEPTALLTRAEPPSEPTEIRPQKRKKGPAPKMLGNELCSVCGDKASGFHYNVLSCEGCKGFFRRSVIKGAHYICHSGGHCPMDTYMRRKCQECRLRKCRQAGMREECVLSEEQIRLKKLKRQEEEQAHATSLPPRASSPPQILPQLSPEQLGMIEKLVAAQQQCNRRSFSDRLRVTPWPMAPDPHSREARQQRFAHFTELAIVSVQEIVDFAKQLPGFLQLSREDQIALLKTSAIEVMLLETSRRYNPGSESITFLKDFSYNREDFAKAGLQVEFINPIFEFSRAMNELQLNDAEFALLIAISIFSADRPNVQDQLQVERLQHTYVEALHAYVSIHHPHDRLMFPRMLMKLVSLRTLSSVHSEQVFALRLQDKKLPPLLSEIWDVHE

[4] = biological target: T4, Oxysterols receptor LXR-beta (Homo sapiens, UniProt P55055); experiment: Agonist activity at LXRbeta (unknown origin) expressed in African green monkey CV1 cells; format: cell-based
T4 sequence (P55055 whole entry): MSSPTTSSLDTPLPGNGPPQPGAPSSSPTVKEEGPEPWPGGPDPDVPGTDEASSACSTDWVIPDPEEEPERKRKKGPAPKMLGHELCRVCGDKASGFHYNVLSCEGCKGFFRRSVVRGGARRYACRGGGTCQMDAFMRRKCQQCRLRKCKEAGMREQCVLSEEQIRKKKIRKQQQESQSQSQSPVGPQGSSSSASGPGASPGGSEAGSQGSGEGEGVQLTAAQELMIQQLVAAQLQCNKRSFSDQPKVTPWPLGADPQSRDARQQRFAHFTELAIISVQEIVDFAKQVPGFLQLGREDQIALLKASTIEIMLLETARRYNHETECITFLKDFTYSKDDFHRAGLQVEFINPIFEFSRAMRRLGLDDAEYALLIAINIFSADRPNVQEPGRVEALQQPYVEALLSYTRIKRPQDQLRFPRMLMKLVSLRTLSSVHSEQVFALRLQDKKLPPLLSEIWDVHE

[5] = Protein binding in mouse plasma assessed as unbound fraction; format: ADME, cell-free
[6] = Protein binding in human plasma assessed as unbound fraction; format: ADME, cell-free
[7] = biological target: T5, Oxysterols receptor LXR-alpha (Homo sapiens) (UniProt Q13133); experiment: Agonist activity at LXRalpha (unknown origin) expressed in African green monkey CV1 cells relative to T0901317; format: cell-based
T5 sequence (whole entry): T3 sequence (Q13133 whole entry)

O=C(O)C1CCN(C(=O)N2CC[C@](c3ccc(C(F)(C(F)(F)F)C(F)(F)F)cc3)(S(=O)(=O)c3ccc(F)cc3)C2)CC1
remaining at 10 min [1]: 88%
Emax (PXR (NR1I2)): 23%
EC50 [2]: > 46100 nM
EC50 [3]: > 7.5 µM
EC50 [4]: > 7.5 µM

O=C(O)[C@H]1CC[C@@H](C(=O)N2CC[C@](c3ccc(C(F)(C(F)(F)F)C(F)(F)F)cc3)(S(=O)(=O)c3ccc(F)cc3)C2)CC1
EC50 [3]: > 7.5 µM
EC50 [4]: > 7.5 µM

O=S(=O)(c1ccc(F)cc1)[C@]1(c2ccc(C(O)(C(F)(F)F)C(F)(F)F)cc2)CCNC1
Emax (PXR (NR1I2)): 110%
EC50 [2]: 520 nM
EC50 [3]: > 7.5 µM
EC50 [4]: > 7.5 µM

O=S(=O)(c1ccc(F)cc1)C1(c2ccc(C(F)(C(F)(F)F)C(F)(F)F)cc2)CCCC1
Emax (PXR (NR1I2)): 130%
EC50 [2]: 1010 nM

Cc1ccc(S(=O)(=O)[C@@]2(c3ccc(C(F)(C(F)(F)F)C(F)(F)F)cc3)CCN(C(=O)[C@H]3CC[C@H](C(=O)O)CC3)C2)cc1
remaining at 10 min [1]: 85%
Emax (PXR (NR1I2)): 29%
fraction unbound [5]: 0.026
fraction unbound [6]: 0.013
EC50 [2]: 12600 nM
EC50 [3]: > 7.5 µM
EC50 [4]: > 7.5 µM

O=S(=O)(c1ccc(F)cc1)[C@@]1(c2ccc(C(O)(C(F)(F)F)C(F)(F)F)cc2)CCNC1
Emax (PXR (NR1I2)): 110%
EC50 [2]: 434 nM
%max [7]: 58%
EC50 [3]: 2.92 µM
EC50 [4]: > 7.5 µM

CC(=O)N1CCN(C(=O)N2CC[C@@](c3ccc(C(O)(C(F)(F)F)C(F)(F)F)cc3)(S(=O)(=O)c3ccc(F)cc3)C2)CC1
EC50 [3]: > 7.5 µM
EC50 [4]: > 7.5 µM

CCc1ccc(S(=O)(=O)[C@@]2(c3ccc(C(F)(C(F)(F)F)C(F)(F)F)cc3)CCN(C(=O)[C@H]3CC[C@H](C(=O)O)CC3)C2)cc1
remaining at 10 min [1]: 100%
Emax (PXR (NR1I2)): 3%
EC50 [2]: > 50000 nM
EC50 [3]: > 7.5 µM
EC50 [4]: > 7.5 µM

CCC(O)(c1ccc(C2(S(=O)(=O)c3ccc(F)cc3)CCCC2)cc1)C(F)(F)F (racemic)
Emax (PXR (NR1I2)): 110%
EC50 [2]: 48 nM

CC(=O)N1CCN(C(=O)N2CC[C@](c3ccc(C(F)(C(F)(F)F)C(F)(F)F)cc3)(S(=O)(=O)c3ccc(F)cc3)C2)CC1
remaining at 10 min [1]: 68%
Emax (PXR (NR1I2)): 10%
EC50 [3]: > 7.5 µM
EC50 [4]: > 7.5 µM

NC(c1ccc(C2(S(=O)(=O)c3ccc(F)cc3)CCCC2)cc1)(C(F)(F)F)C(F)(F)F
Emax (PXR (NR1I2)): 120%
EC50 [2]: 275 nM

CC(=O)N1CCC(C(=O)N2CC[C@](c3ccc(C(O)(C(F)(F)F)C(F)(F)F)cc3)(S(=O)(=O)c3ccc(F)cc3)C2)CC1
EC50 [3]: > 7.5 µM
EC50 [4]: > 7.5 µM

COc1ccc(S(=O)(=O)[C@@]2(c3ccc(C(F)(C(F)(F)F)C(F)(F)F)cc3)CCN(C(=O)[C@H]3CC[C@H](C(=O)O)CC3)C2)cc1
remaining at 10 min [1]: 98%
Emax (PXR (NR1I2)): 12%
EC50 [2]: > 50000 nM
EC50 [3]: > 7.5 µM
EC50 [4]: > 7.5 µM

O=C(O)[C@H]1CC[C@H](C(=O)N2CC[C@](c3ccc(C(F)(C(F)(F)F)C(F)(F)F)cc3)(S(=O)(=O)c3ccc(Cl)cc3)C2)CC1
remaining at 10 min [1]: 100%
Emax (PXR (NR1I2)): 22%
EC50 [2]: 6440 nM
EC50 [3]: > 7.5 µM
EC50 [4]: > 7.5 µM

CC(=O)N1CCN(C(=O)N2CC[C@](c3ccc(C(O)(C(F)(F)F)C(F)(F)F)cc3)(S(=O)(=O)c3ccc(F)cc3)C2)CC1
EC50 [3]: > 7.5 µM
EC50 [4]: > 7.5 µM

CCc1cc(S(=O)(=O)[C@@]2(c3ccc(C(F)(C(F)(F)F)C(F)(F)F)cc3)CCN(C(=O)[C@H]3CC[C@H](C(=O)O)CC3)C2)ccc1F
remaining at 10 min [1]: 73%
Emax (PXR (NR1I2)): 9%
EC50 [2]: > 50000 nM
EC50 [3]: > 7.5 µM
EC50 [4]: > 7.5 µM

O=S(=O)(c1ccc(F)cc1)C1(c2ccc(C(O)(C(F)(F)F)C(F)(F)F)cc2)CCCC1
Emax (PXR (NR1I2)): 110%
EC50 [2]: 10 nM

CC(=O)N1CCC(c2ccc(C(O)(C(F)(F)F)C(F)(F)F)cc2)(S(=O)(=O)c2ccc(F)cc2)C1 (racemic)
Emax (PXR (NR1I2)): 100%
EC50 [2]: 480 nM
EC50 [3]: > 7.5 µM
EC50 [4]: > 7.5 µM

O=C(C1CCCC1)N1CCC(c2ccc(C(O)(C(F)(F)F)C(F)(F)F)cc2)(S(=O)(=O)c2ccc(F)cc2)C1 (racemic)
Emax (PXR (NR1I2)): 99%
EC50 [2]: 794 nM
EC50 [3]: > 7.5 µM
EC50 [4]: > 7.5 µM

CC(O)(c1ccc(C2(S(=O)(=O)c3ccc(F)cc3)CCCC2)cc1)C(F)(F)F (racemic)
Emax (PXR (NR1I2)): 110%
EC50 [2]: 239 nM

CC(=O)N1CCC(C(=O)N2CC[C@](c3ccc(C(F)(C(F)(F)F)C(F)(F)F)cc3)(S(=O)(=O)c3ccc(F)cc3)C2)CC1
Emax (PXR (NR1I2)): 7%
EC50 [3]: > 7.5 µM
EC50 [4]: > 7.5 µM

CCNC(=O)N1CCC(c2ccc(C(O)(C(F)(F)F)C(F)(F)F)cc2)(S(=O)(=O)c2ccc(F)cc2)C1 (racemic)
EC50 [3]: > 7.5 µM
EC50 [4]: > 7.5 µM

Cc1cc(S(=O)(=O)[C@@]2(c3ccc(C(F)(C(F)(F)F)C(F)(F)F)cc3)CCN(C(=O)[C@H]3CC[C@H](C(=O)O)CC3)C2)ccc1F
remaining at 10 min [1]: 84%
Emax (PXR (NR1I2)): 40%
fraction unbound [5]: 0.029
fraction unbound [6]: 0.017
EC50 [2]: > 22800 nM
EC50 [3]: > 7.5 µM
EC50 [4]: > 7.5 µM

CS(=O)(=O)N1CCC(C(=O)N2CC[C@](c3ccc(C(F)(C(F)(F)F)C(F)(F)F)cc3)(S(=O)(=O)c3ccc(F)cc3)C2)CC1
remaining at 10 min [1]: 69%
Emax (PXR (NR1I2)): 2%
EC50 [2]: > 50000 nM
EC50 [3]: > 7.5 µM
EC50 [4]: > 7.5 µM

CC(c1ccc(C2(S(=O)(=O)c3ccc(F)cc3)CCCC2)cc1)(C(F)(F)F)C(F)(F)F
Emax (PXR (NR1I2)): 140%
EC50 [2]: 752 nM

O=C(O)[C@H]1CC[C@H](C(=O)N2CC[C@](c3ccc(C(F)(C(F)(F)F)C(F)(F)F)cc3)(S(=O)(=O)c3ccccc3)C2)CC1
remaining at 10 min [1]: 96%
Emax (PXR (NR1I2)): 10%
EC50 [2]: > 50000 nM
EC50 [3]: > 7.5 µM
EC50 [4]: > 7.5 µM

O=C(O)[C@H]1CC[C@H](C(=O)N2CC[C@](c3ccc(C(F)(C(F)(F)F)C(F)(F)F)cc3)(S(=O)(=O)c3ccc(F)c(C4CC4)c3)C2)CC1
remaining at 10 min [1]: 74%
Emax (PXR (NR1I2)): 9%
EC50 [2]: > 50000 nM
EC50 [3]: > 7.5 µM
EC50 [4]: > 7.5 µM

CS(=O)(=O)N1CCC(C(=O)N2CC[C@](c3ccc(C(O)(C(F)(F)F)C(F)(F)F)cc3)(S(=O)(=O)c3ccc(F)cc3)C2)CC1
Emax (PXR (NR1I2)): 89%
EC50 [2]: > 2470 nM
EC50 [3]: > 7.5 µM
EC50 [4]: > 7.5 µM

O=S(=O)(c1ccc(F)cc1)C1(c2ccc(C(Cl)(C(F)(F)F)C(F)(F)F)cc2)CCCC1
Emax (PXR (NR1I2)): 110%
EC50 [2]: 229 nM
